From ChEMBL document CHEMBL5653631, “A Potent and Selective ULK1 Inhibitor Suppresses Autophagy and Sensitizes Cancer Cells to Nutrient Stress” (iScience, 2018)

What was measured:
[1] = biological target: 5'-AMP-activated protein kinase catalytic subunit alpha-2 (Homo sapiens) (UniProt P54646); test: Inhibition of human recombinant AMPKa2 at 40 nM in presence of ATP by radiometric assay relative to control
In short: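 Panel of 327 recombinant human kinases, each assayed in vitro by radiometric activity assay in duplicate at a single inhibitor concentration per compound, chosen with reference to its ULK1 inhibition. Activity remaining was expressed as percent of vehicle control, and percent inhibition was calculated as 100 minus percent activity remaining.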

[2] = biological target: Serine/threonine-protein kinase MARK1 (Homo sapiens) (UniProt Q9P0L2); test: Inhibition of human recombinant MARK1 at 40 nM in presence of ATP by radiometric assay relative to control
Sequence of Serine/threonine-protein kinase MARK1 (Homo sapiens) (Q9P0L2 whole entry, looked up): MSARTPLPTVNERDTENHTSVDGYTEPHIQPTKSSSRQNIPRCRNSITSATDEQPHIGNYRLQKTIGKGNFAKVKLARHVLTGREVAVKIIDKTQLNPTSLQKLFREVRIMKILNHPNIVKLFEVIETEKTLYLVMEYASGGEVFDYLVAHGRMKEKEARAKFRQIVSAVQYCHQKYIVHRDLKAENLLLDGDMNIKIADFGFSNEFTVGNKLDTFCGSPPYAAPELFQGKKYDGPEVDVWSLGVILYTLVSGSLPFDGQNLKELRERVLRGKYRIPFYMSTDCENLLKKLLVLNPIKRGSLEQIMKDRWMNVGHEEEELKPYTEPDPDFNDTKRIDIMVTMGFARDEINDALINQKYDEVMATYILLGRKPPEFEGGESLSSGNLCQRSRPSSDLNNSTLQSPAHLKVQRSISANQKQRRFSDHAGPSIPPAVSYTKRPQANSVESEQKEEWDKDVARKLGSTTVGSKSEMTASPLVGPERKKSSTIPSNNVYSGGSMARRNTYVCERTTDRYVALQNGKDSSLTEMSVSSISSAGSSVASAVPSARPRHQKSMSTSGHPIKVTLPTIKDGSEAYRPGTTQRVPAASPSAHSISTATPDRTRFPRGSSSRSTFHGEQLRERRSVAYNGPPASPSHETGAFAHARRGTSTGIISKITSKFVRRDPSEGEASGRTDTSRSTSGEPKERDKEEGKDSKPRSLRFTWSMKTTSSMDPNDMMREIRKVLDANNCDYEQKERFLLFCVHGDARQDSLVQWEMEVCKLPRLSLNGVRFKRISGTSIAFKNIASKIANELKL

[3] = biological target: Serine/threonine-protein kinase MRCK beta (Homo sapiens) (UniProt Q9Y5S2); test: Inhibition of human recombinant MRCKb at 40 nM in presence of ATP by radiometric assay relative to control
Sequence of Serine/threonine-protein kinase MRCK beta (Homo sapiens) (Q9Y5S2 whole entry): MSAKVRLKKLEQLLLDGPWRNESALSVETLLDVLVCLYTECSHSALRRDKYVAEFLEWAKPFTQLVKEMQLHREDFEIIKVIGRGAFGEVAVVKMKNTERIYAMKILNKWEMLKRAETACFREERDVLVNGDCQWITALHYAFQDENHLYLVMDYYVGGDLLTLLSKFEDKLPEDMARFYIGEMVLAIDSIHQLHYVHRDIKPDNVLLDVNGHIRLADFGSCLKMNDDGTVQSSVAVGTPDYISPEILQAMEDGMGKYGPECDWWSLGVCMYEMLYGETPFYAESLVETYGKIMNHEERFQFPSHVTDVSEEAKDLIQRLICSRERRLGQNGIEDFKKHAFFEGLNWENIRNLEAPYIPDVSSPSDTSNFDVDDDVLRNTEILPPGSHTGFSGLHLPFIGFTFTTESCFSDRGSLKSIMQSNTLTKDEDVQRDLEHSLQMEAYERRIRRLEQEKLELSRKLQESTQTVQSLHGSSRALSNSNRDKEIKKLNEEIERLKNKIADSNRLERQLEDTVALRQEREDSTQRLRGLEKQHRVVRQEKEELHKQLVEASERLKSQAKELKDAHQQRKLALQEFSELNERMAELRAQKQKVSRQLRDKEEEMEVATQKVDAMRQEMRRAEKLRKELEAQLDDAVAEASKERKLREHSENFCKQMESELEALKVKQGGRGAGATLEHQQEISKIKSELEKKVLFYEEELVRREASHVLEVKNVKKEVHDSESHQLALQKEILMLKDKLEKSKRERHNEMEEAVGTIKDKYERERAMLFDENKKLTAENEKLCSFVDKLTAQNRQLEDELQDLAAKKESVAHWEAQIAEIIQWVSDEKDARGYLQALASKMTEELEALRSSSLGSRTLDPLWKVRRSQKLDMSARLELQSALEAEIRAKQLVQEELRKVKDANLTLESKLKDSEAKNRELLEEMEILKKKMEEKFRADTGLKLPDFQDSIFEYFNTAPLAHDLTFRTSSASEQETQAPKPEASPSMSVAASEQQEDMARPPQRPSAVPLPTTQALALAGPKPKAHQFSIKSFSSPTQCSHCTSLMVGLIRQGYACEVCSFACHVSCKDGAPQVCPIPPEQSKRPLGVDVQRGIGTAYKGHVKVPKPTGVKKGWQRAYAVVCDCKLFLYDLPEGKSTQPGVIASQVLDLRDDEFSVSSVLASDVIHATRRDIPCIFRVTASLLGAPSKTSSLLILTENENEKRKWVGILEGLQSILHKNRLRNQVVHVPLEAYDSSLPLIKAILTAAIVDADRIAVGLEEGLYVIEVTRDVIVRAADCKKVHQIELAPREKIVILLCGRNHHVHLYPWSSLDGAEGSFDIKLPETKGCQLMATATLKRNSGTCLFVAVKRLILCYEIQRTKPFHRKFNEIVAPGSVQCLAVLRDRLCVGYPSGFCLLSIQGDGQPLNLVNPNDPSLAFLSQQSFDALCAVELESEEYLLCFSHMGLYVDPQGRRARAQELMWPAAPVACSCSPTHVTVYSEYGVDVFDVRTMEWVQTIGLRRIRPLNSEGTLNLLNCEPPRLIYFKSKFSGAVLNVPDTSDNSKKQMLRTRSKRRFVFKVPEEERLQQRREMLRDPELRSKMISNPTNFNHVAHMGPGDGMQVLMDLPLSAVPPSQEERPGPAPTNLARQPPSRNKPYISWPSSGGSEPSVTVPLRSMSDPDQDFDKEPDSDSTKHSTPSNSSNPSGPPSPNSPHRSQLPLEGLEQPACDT

[4] = biological target: NT-3 growth factor receptor (Homo sapiens) (UniProt Q16288); test: Inhibition of human recombinant TRKC at 40 nM in presence of ATP by radiometric assay relative to control
Sequence of NT-3 growth factor receptor (Homo sapiens) (Q16288 32-839 limits assumed): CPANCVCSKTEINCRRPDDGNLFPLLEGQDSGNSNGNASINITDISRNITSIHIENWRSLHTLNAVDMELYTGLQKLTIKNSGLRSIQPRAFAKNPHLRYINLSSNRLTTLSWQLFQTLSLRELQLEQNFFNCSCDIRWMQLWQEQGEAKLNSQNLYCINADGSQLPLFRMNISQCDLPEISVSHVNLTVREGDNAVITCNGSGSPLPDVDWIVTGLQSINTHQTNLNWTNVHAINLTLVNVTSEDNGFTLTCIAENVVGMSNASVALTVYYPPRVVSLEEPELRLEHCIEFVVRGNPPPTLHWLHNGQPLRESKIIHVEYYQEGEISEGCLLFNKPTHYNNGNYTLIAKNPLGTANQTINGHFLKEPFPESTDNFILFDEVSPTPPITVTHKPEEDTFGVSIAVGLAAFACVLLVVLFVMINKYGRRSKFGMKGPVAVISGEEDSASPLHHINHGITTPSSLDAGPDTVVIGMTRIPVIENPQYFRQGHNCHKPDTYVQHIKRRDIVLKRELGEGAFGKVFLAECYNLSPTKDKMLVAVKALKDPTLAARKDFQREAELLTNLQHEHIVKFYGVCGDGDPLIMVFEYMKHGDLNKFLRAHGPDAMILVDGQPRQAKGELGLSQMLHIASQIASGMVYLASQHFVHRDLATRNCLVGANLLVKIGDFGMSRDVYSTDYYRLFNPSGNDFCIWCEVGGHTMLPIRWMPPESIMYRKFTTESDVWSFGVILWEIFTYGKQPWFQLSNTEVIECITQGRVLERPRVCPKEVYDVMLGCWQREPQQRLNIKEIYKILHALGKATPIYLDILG

[5] = biological target: T1, Protein kinase C epsilon type (Homo sapiens) (UniProt Q02156); test: Inhibition of human recombinant PKCe at 40 nM related to control ULK1
T1 sequence (whole entry): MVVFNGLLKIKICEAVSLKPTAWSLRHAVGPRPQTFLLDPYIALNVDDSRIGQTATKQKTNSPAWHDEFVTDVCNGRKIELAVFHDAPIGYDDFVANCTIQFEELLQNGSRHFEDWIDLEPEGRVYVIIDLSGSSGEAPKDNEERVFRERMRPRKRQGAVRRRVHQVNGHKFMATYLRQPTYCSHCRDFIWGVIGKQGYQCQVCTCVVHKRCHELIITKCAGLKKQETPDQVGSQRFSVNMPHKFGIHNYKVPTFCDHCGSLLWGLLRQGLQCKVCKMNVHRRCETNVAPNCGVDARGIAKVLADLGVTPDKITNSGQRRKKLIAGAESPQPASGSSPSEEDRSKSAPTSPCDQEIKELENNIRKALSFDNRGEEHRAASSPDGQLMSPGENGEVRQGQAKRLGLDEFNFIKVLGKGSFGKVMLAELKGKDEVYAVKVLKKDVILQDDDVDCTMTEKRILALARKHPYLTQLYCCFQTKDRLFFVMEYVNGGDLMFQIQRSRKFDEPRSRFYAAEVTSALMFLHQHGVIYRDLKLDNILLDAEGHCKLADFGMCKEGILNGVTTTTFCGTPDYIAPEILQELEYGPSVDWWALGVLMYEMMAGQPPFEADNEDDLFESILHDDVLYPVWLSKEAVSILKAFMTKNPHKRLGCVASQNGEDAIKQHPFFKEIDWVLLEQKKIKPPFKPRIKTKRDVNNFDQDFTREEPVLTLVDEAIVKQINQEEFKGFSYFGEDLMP

[6] = biological target: T2, G protein-coupled receptor kinase 3 (Homo sapiens) (UniProt P35626); test: Inhibition of human recombinant BARK2 at 500 nM in presence of ATP by radiometric assay relative to control
T2 sequence (whole entry): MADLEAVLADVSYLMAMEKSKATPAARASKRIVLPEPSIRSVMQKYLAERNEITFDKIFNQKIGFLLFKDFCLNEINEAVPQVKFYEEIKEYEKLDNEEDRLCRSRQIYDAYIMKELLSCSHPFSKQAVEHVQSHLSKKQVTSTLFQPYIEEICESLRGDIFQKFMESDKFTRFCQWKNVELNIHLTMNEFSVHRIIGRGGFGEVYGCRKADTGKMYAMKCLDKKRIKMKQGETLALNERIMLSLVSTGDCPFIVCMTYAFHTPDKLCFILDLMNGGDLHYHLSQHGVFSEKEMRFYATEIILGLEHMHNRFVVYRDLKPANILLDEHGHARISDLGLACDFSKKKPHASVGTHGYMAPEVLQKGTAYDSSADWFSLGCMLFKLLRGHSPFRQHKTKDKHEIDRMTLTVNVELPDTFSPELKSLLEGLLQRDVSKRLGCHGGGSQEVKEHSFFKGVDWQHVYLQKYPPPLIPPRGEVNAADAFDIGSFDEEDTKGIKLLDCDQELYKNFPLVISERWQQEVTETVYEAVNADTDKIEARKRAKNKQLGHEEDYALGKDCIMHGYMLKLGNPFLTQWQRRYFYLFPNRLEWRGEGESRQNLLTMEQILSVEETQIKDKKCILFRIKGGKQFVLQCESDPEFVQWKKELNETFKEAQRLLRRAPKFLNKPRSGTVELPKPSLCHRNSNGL
In short: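 Part of a radiometric in vitro activity panel of 327 recombinant human kinases. Each kinase was tested in duplicate at one inhibitor concentration. Activity remaining was expressed as a percentage of the vehicle control, and percent inhibition was taken as 100 minus that value.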

[7] = biological target: Serine/threonine-protein kinase MARK1 (Homo sapiens) (UniProt Q9P0L2); test: Inhibition of human recombinant MARK1 at 500 nM in presence of ATP by radiometric assay relative to control
[8] = biological target: Calcium/calmodulin-dependent protein kinase type 1 (Homo sapiens) (UniProt Q14012); test: Inhibition of human recombinant CaMK1a at 15 nM in presence of ATP by radiometric assay relative to control
[9] = biological target: Aurora kinase B (Homo sapiens) (UniProt Q96GD4); test: Inhibition of human recombinant AurB at 15 nM related to control ULK1
Sequence of Aurora kinase B (Homo sapiens) (Q96GD4 whole entry): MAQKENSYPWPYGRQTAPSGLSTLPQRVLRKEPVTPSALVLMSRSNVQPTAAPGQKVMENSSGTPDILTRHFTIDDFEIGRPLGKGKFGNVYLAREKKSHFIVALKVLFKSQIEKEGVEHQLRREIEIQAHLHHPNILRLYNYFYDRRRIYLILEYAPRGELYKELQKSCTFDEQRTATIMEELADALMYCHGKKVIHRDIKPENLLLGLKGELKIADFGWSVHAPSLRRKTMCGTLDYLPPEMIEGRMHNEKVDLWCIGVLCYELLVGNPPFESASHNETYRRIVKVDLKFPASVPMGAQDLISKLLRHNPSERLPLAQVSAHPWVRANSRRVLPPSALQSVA

[10] = biological target: Cyclin-dependent kinase 5 (Homo sapiens) (UniProt Q00535); test: Inhibition of human recombinant CDK5 at 15 nM related to control ULK1
Sequence of Cyclin-dependent kinase 5 (Homo sapiens) (Q00535 whole entry, looked up): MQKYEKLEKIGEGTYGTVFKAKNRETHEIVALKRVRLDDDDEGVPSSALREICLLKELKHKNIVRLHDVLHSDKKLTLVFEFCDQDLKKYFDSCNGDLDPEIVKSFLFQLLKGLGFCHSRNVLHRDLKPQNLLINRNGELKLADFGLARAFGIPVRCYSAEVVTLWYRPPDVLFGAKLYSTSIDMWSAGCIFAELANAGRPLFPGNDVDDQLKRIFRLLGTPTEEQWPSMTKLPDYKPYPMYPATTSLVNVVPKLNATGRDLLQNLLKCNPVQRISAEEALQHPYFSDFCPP

[11] = biological target: Glycogen synthase kinase-3 alpha (Homo sapiens) (UniProt P49840); test: Inhibition of human recombinant GSK3A at 15 nM related to control ULK1
Sequence of Glycogen synthase kinase-3 alpha (Homo sapiens) (P49840 2-483 limits assumed): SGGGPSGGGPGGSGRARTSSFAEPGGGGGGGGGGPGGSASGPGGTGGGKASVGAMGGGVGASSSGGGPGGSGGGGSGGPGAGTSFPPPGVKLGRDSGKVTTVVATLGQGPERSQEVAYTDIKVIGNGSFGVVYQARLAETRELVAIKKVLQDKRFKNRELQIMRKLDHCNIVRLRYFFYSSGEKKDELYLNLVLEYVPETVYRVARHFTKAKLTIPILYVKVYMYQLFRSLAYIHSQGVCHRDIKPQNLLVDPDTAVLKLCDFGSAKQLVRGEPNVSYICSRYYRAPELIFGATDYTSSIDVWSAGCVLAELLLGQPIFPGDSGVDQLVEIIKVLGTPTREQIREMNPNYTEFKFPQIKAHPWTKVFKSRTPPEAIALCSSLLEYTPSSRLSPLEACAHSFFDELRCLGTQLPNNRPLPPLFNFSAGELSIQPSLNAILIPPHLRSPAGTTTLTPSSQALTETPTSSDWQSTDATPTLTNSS

[12] = biological target: T3, Testis-specific serine/threonine-protein kinase 4 (Homo sapiens) (UniProt Q6SA08); test: Inhibition of human recombinant TSSK4 at 15 nM related to control ULK1
T3 sequence (whole entry): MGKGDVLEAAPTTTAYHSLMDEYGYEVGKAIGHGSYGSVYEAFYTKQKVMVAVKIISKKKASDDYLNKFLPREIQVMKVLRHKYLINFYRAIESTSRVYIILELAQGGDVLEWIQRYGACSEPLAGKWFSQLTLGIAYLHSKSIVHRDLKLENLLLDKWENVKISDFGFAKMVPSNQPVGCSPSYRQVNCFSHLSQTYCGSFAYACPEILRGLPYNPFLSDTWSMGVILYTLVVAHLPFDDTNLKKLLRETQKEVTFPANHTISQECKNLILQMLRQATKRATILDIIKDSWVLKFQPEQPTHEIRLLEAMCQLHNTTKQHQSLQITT

Sequence of 5'-AMP-activated protein kinase catalytic subunit alpha-2 (Homo sapiens) (P54646 whole entry, looked up): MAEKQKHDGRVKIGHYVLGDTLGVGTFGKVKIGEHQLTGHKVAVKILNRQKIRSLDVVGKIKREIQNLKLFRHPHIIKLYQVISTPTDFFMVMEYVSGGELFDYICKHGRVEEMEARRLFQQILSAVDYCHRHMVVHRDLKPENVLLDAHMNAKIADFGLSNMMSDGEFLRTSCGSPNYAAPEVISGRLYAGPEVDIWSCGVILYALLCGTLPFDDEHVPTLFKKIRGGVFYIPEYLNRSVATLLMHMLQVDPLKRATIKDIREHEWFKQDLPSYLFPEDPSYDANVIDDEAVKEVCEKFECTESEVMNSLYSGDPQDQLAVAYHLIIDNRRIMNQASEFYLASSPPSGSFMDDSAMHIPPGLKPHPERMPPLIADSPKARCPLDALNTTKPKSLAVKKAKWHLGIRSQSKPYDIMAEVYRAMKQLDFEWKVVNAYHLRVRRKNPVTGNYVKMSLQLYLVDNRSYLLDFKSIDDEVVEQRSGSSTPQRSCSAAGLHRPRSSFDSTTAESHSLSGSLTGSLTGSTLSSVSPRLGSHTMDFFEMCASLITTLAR

O=C(N[C@@H](C1CC1)C(F)(F)F)c1cc(-c2cnn3cc(-c4ccc(F)cc4)cnc23)cs1
inhibition [1]: 7%
inhibition [2]: 29%
inhibition [3]: 5%
inhibition [4]: 0%
fold change (FC) [5]: 0

CNC(=O)c1ccccc1Oc1nc(Nc2cc(OC)c(OC)c(OC)c2)ncc1Br
inhibition [6]: 7%
inhibition [7]: 54%

CC(C)[C@H](NC(=O)c1cc(-c2cnn3cc(-c4ccc(OCCN5CCCCC5)cc4)cnc23)cs1)C(F)(F)F
inhibition [8]: 7%
fold change (FC) [9]: 0.2
fold change (FC) [10]: 0.26
fold change (FC) [11]: 0
fold change (FC) [12]: 0
